{"data": "Measurements pooled from the literature", "target": "Aurora kinase C (AURKC, Homo sapiens, UniProt Q9UQB9)", "Residues used in one study (Q9UQB9 1-309)": "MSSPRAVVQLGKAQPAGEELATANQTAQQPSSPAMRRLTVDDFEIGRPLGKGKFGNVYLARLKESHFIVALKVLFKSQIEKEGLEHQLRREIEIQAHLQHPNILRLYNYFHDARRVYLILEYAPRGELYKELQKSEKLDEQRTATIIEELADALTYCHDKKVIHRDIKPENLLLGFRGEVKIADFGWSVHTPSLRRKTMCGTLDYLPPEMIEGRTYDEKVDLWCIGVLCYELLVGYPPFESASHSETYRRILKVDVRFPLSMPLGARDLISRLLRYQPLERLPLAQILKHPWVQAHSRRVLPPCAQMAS"}
{"SMILES": "CCCCC(=O)Nc1ccc(-c2ccc3ncn(CCC)c(=O)c3c2)cn1", "assay": "binding, competition with immobilised ligand", "conditions": "0.5 µM", "endpoint": "remaining binding", "result": "83%"}
{"SMILES": "CO[C@@H]1[C@H](N(C)C(=O)c2ccccc2)C[C@H]2O[C@]1(C)n1c3ccccc3c3c4c(c5c6ccccc6n2c5c31)C(=O)NC4", "assay": "enzyme activity, inhibitor", "conditions": "1 µM", "endpoint": "inhibition", "result": "99%"}
{"SMILES": "Cc1ccc(NC(=O)c2ccnc(C(F)(F)F)c2)cc1-c1cc(OCCO)nc(N2CCOCC2)c1", "assay": "binding, competition with immobilised ligand", "conditions": "1 µM", "endpoint": "remaining binding", "result": "83%"}
{"SMILES": "C[C@]1(O)CCCN(c2nc(Nc3ccc(S(=O)(=O)N[C@H]4CC[C@H](CN5CCN(c6ccc(C7CCC(=O)NC7=O)cc6F)CC5)CC4)cc3F)ncc2C(F)(F)F)C1 (stereo partly shown)", "assay": "binding, competition with immobilised ligand", "conditions": "1 µM", "endpoint": "remaining binding", "result": "97%"}
{"SMILES": "COc1ccc2[nH]c3c4[nH]c5ccc(OC)cc5c4c4c(c3c2c1)C(=O)NC4=O", "assay": "binding, competition with immobilised ligand", "conditions": "1 µM", "endpoint": "remaining binding", "result": "17%"}
{"SMILES": "COc1ccc2oc(-c3ccc4nc(N)oc4c3)c/c(=N\\c3ccccc3NC(=O)CCN)c2c1", "assay": "binding", "conditions": "1 µM", "endpoint": "remaining binding", "result": "106%"}
{"SMILES": "CC(C)S(=O)(=O)c1ccc2nccc(Nc3ccc4sc(C5CCCC5)nc4c3)c2c1", "assay": "enzyme activity, inhibitor", "conditions": "1 µM", "endpoint": "activity vs control", "result": "101%"}
{"SMILES": "CNS(=O)(=O)c1ccc(Nc2ncc(C(F)(F)F)c(N3CCC[C@](C)(O)C3)n2)c(C)c1", "assay": "binding, competition with immobilised ligand", "conditions": "1 µM", "endpoint": "remaining binding", "result": "37%"}
{"SMILES": "C1=C/COCc2cc(ccc2OCCN2CCCC2)Nc2nccc(n2)-c2cccc(c2)COC/1", "assay": "binding", "conditions": "0.1 µM", "endpoint": "remaining binding", "result": "96%"}
{"SMILES": "CC#CC(=O)N1CCC[C@H]1c1nc(-c2ccc(C(=O)Nc3ccccn3)cc2)c2c(N)nccn12", "assay": "enzyme activity, inhibitor", "conditions": "1 µM", "endpoint": "inhibition", "result": "18%"}
